# Published values of several laboratories.
# Each line is one published result; the experiments were not run side by side.
# Read-out: cell growth or viability
SMILES,cell line,test,conditions,IC50
CC(C)C[C@H](NC(=O)[C@H](Cc1ccccc1)NC(=O)c1cnccn1)B(O)O,Ishikawa,ATP luminescence,,0.0071 µM
CCCCN(Cc1ccc(C(=O)NO)cc1)C(=O)Nc1ccccc1,HAL-01,ATP luminescence,72 h,9.05 µM
Nc1nc2sc(CCCCCCc3ccc(C(=O)N[C@@H](CCC(=O)O)C(=O)O)cc3)cc2c(=O)[nH]1,R2/PCFT4,,"96 h, pH 7.2",> 1 µM
CCOc1cc(-c2nc3ccc(C)cc3[nH]2)ccc1O,C26,MTT,48 h,32.8 µM
Nc1nc2sc(CCCc3ccc(C(=O)N[C@@H](CCC(=O)O)C(=O)O)cc3)cc2c(=O)[nH]1,R2/PCFT4,,"96 h, pH 7.2",> 1 µM
O=C(/C=C/C=C/c1ccc2c(c1)OCO2)N1CCCCC1,HUVEC,MTT,48 h,41.6 µg/mL
COc1cc(Nc2nccc(-c3cnn4nc(OC)ccc34)n2)cc(C(F)(F)F)c1,HCC38,ATP luminescence,,0.93 µM
CCN(CC)CCn1cccc1/C=N/NC(=O)Nc1cc2c(Nc3ccc(F)c(Cl)c3)ncnc2cc1O[C@H]1CCOC1,PC-3,MTT,72 h,0.15 µM
CN1c2ccccc2C(=O)N2[C@H](C(=O)Nc3ccc(/C=C/C(=O)NO)cc3)Cc3c([nH]c4ccccc34)[C@@H]12,HUVEC,,,7.4 µM
CO[C@H]1/C=C\C=C(/C)C(=O)NC2=CC(=O)C(NCCN(C)C)=C(C[C@@H](C)C[C@H](OC)[C@H](O)[C@@H](C)/C=C(\C)[C@@H]1OC(N)=O)C2=O,HUVEC,MTT,,0.88 µM
Nc1nc2sc(CCCCCCCCc3ccc(C(=O)N[C@@H](CCC(=O)O)C(=O)O)cc3)cc2c(=O)[nH]1,R2/PCFT4,,"96 h, pH 7.2",> 1 µM
O=C(N/N=C/c1cccn1CCCN1CCOCC1)Nc1cc2c(Nc3ccc(F)c(Cl)c3)ncnc2cc1O[C@H]1CCOC1,PC-3,MTT,72 h,6.32 µM
O=c1[nH]cc(F)c(=O)[nH]1,HUVEC,MTT,48 h,> 50 µM
COc1cccc2c1C(=O)c1c(O)c3c(c(O)c1C2=O)C[C@@](O)(C(=O)CO)C[C@@H]3O[C@H]1C[C@H](N)[C@H](O)[C@H](C)O1,HUVEC,MTT,48 h,2 µg/mL
Nc1ccn([C@@H]2O[C@H](CO)[C@@H](O)C2(F)F)c(=O)n1,HFF-1,MTT,,14.4 µM
OCc1ccc2c(c1C#Cc1ccc(O)cc1)C(c1ccc(O)cc1)(c1ccc(O)cc1)c1cc(O)ccc1-2,HUVEC,MTT,48 h,> 50 µM
